For 1 molecule, MIC and HD100 results are on record in ChEMBL document CHEMBL1811906, “Synthesis and evaluation of strand and turn modified ring-extended gramicidin S derivatives” (Bioorg Med Chem, 2011).

Converted amounts (≈) assume the structure as drawn. Residues, ends and D or L forms follow the SMILES beside them. Some results are limits rather than exact numbers.

One data set has as its system Escherichia coli. In words: Antimicrobial activity against Escherichia coli ATCC 25922 after 24 hrs by broth dilution method. It is filed as functional. The note with it: ATCC 25922, 24 h. The gist of the method:
(§1)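 Strains stored at −70 °C, grown at 30 °C on blood agar, suspended in physiological saline to OD595 0.1, diluted 10× in saline. 2 µL inoculum added to 100 µL nutrient broth with yeast extract. Peptides dissolved in ethanol (4 g/L), diluted in water (1 g/L), then two-fold in broth (64 to 1 mg/L). Incubated at 30 °C; MIC read as lowest concentration inhibiting growth at 24 h.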

For the next data set, the system named is Bacillus cereus. Kind of data set: Antimicrobial activity against Bacillus cereus ATCC 11778 after 24 hrs by broth dilution method. It is filed as functional. The note with it: ATCC 11778, 24 h. The procedure, abridged: as §1
The test system of a further data set is Enterobacter cloacae. In words: Antimicrobial activity against Enterobacter cloacae 1190900252 after 24 hrs by broth dilution method. The note with it: Enterobacter cloacae, 1190900252, 24 h. It is filed as functional. The procedure, abridged:
as §1

Another data set deals with Pseudomonas aeruginosa. In words: Antimicrobial activity against Pseudomonas aeruginosa ATCC 27853 after 24 hrs by broth dilution method. It is filed as functional. The note with it: ATCC 27853, 24 h. The gist of the method:
as §1

The subject of a further data set is Staphylococcus aureus. Kind of data set: Antimicrobial activity against Staphylococcus aureus ATCC 29213 after 24 hrs by broth dilution method. It is filed as functional. The note with it: ATCC 29213, 24 h. The gist of the method:
as §1
(In general: Broth dilution looks for growth in wells or tubes with falling amounts of substance.)

In another data set the test system is Klebsiella pneumoniae. Kind of data set: Antimicrobial activity against Klebsiella pneumoniae 1190901525 after 24 hrs by broth dilution method. It is filed as functional. The note with it: Klebsiella pneumoniae, 1190901525, 24 h. The gist of the method:
as §1

The next data set relates to Proteus mirabilis. Kind of data set: Antimicrobial activity against Proteus mirabilis 1190901236 after 24 hrs by broth dilution method. It is filed as functional. The note with it: Proteus mirabilis, 1190901236, 24 h. The gist of the method: as §1
Data set [1] deals with Staphylococcus epidermidis. In words: Antimicrobial activity against Staphylococcus epidermidis ATCC 12228 after 24 hrs by broth dilution method. It is filed as functional. The note with it: ATCC 12228, 24 h. The procedure, abridged: as §1
Data set [2] is described as follows: Toxicity in human erythrocytes assessed as hemolytic activity after 4 hrs. It is filed as cell-based. The note with it: erythrocyte. The procedure, abridged: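 Heparinized fresh blood spun at 1000 g, 10 °C; erythrocytes washed three times in 0.85% saline and diluted to 1/25 packed volume. Peptide stocks 1.5 mM in 30% DMSO/saline, serially two-fold diluted in saline. Cells added, then incubated 4 h at 37 °C and centrifuged. Supernatant A405 read against 1% Triton X-100 as full lysis; single experiment run in triplicate.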

Another data set concerns Enterococcus faecalis. Kind of data set: Antimicrobial activity against Enterococcus faecalis ATCC 29212 after 24 hrs by broth dilution method. It is filed as functional. The note with it: ATCC 29212, 24 h. The gist of the method:
as §1

Usually MIC stands for the smallest concentration in the dilution series that meets the test's criterion for growth inhibition. A higher MIC goes with a need for much substance. Consider `CC(C)C[C@@H]1NC(=O)[C@H](CCCN)NC(=O)[C@H](C(C)C)NC(=O)[C@@H]2CCCN2C(=O)[C@@H](Cc2ccccc2)NC(=O)[C@H](CC(C)C)NC(=O)[C@H](CCCN)NC(=O)[C@H](C(C)C)NC(=O)[C@@H]2CCCN2C(=O)[C@@H](Cc2ccccc2)NC1=O` [GRAMICIDIN S] (HELM PEPTIDE1{L.[dF].P.V.[Orn].L.[dF].P.V.[Orn]}$PEPTIDE1,PEPTIDE1,1:R1-10:R2$$$V2.0), for which the MIC against Escherichia coli turned out to be 32 µg/mL (≈ 28 µM); in the data set on Bacillus cereus, 4 µg/mL (≈ 3.5 µM); in the data set with Enterobacter cloacae, 64 µg/mL (≈ 56.1 µM); with Pseudomonas aeruginosa it was 64 µg/mL (≈ 56.1 µM); against Staphylococcus aureus it was 4 µg/mL (≈ 3.5 µM); in the data set with Klebsiella pneumoniae, 64 µg/mL (≈ 56.1 µM). Besides, the MIC was over 64 µg/mL in the data set on Proteus mirabilis, 4 µg/mL (≈ 3.5 µM) in data set [1] and 8 µg/mL (≈ 7.01 µM) with Enterococcus faecalis. For the same molecule, the HD100 in data set [2] came to 62.5 µM.
